In ChEMBL document CHEMBL4316636, “Tetrandraxanthones A-I, Prenylated and Geranylated Xanthones from the Stem Bark of Garcinia tetrandra” (J Nat Prod, 2019) one finds IC50 data, which are given here for 31 compounds.

SMILES strings stand for the structures.

Common to all, as to format: functional, cell-based
The subject of one assay is HT-29. The experiment in a line: Cytotoxicity in human HT-29 cells incubated for 72 hrs by MTT assay. Conditions: HT-29, 72 h. Summed up: (§1)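 MTT colorimetric read-out after 72 h incubation of tumour cells: Hep G2 hepatocellular carcinoma, HeLa S3 cervix adenocarcinoma, MCF-7 breast adenocarcinoma, HT-29 colon adenocarcinoma, and KB epidermoid carcinoma. IC50 is given as the mean ± SD of three experiments, with doxorubicin as the positive control. HeLa S3 and KB were screened first.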
For orientation: Formazan colour is commonly taken as a measure of viable cells.

In the next assay the test system is HepG2. The experiment in a line: Cytotoxicity in human HepG2 cells incubated for 72 hrs by MTT assay. To be noted: HepG2, 72 h. Summed up: as §1
The test system of a further assay is MCF7. The experiment in a line: Cytotoxicity in human MCF7 cells incubated for 72 hrs by MTT assay. Conditions: MCF7, 72 h. Summed up:
as §1

In a further assay the test system is KB. The experiment in a line: Cytotoxicity in human KB cells incubated for 72 hrs by MTT assay. Summed up: as §1
The test system of another assay is HeLa S3. The experiment in a line: Cytotoxicity in human HeLaS3 cells incubated for 72 hrs by MTT assay. To be noted: HeLa S3, 72 h. Summed up: as §1

Take `O=c1c2cc(O)c(O)cc2oc2cc(O)cc(O)c12`: the half-inhibitory concentration (IC50) with HT-29, with HepG2, in the assay with MCF7, in the assay on KB and in the assay on HeLa S3 was more than 10 µM each time.

In the case of `COc1c(O)cc2oc3cc(O)cc(O)c3c(=O)c2c1CC=C(C)C`, the half-maximal inhibitory concentration (IC50) in the assay on HT-29, with HepG2, in the assay with MCF7, in the assay with KB and in the assay with HeLa S3 was more than 10 µM in each case.

For `COc1c(O)cc2oc3cc(O)cc(O)c3c(=O)c2c1CC1=C(C)CCCC1(C)C`, the IC50 in the assay with HT-29, in the assay on HepG2, with MCF7, in the assay with KB and with HeLa S3 was more than 10 µM throughout.

On to `COc1c(O)cc2oc3cc(O)cc(O)c3c(=O)c2c1C/C=C(\C)CCC=C(C)C` [RUBRAXANTHONE], for which the IC50 with HT-29, in the assay on HepG2, in the assay on MCF7, in the assay on KB and in the assay with HeLa S3 was more than 10 µM throughout.

On to `COc1c(O)cc2oc3cc4c(c(O)c3c(=O)c2c1CC=C(C)C)C=CC(C)(C)O4` [MANGOSTANIN], for which the IC50 (in general, the midpoint of a concentration-inhibition curve) in the assay with HT-29 was 1.6 µM; in the assay on HepG2 it was 3.4 µM; in the assay on MCF7, 1.9 µM; in the assay with KB it was 1.7 µM; in the assay on HeLa S3, 1.9 µM.

For `C=CC(C)(C)c1c(OC)c(CC=C(C)C)c(O)c2c(=O)c3ccc(O)c(O)c3oc12` [NIGROLINEAXANTHONE E], the IC50 in the assay with HT-29, in the assay with HepG2, in the assay with MCF7, in the assay with KB and in the assay with HeLa S3 was more than 10 µM each time.

For the compound `COc1c(O)cc2oc3c4c(cc(O)c3c(=O)c2c1C/C=C(\C)CCC=C(C)C)OC(C)(C)C=C4`, the IC50 in the assay on HT-29, in the assay on HepG2, in the assay with MCF7, in the assay on KB and in the assay with HeLa S3 was more than 10 µM each time.

Take `COc1c(O)cc2oc3c(CC=C(C)C)c(O)cc(O)c3c(=O)c2c1CCC(C)(O)CCC=C(C)C` (stereo not given): the 50% inhibitory concentration (IC50) with HT-29 was more than 10 µM; in the assay with HepG2, more than 10 µM; in the assay with MCF7 it was 8.8 µM; with KB it was 7.1 µM; in the assay with HeLa S3 it was more than 10 µM.

As to `O=c1c2cc(O)ccc2oc2cc(O)cc(O)c12`, the IC50 in the assay with HT-29, in the assay on HepG2, in the assay with MCF7, in the assay with KB and in the assay on HeLa S3 was more than 10 µM in each case.

Take `COc1c(O)cc2oc3c4c(cc(O)c3c(=O)c2c1CC=C(C)C)OC(C)(CCC=C(C)C)C=C4` (stereo not given): the IC50 in the assay on HT-29, in the assay with HepG2, in the assay on MCF7, in the assay with KB and in the assay on HeLa S3 was more than 10 µM throughout.

As to `C=CC(C)(C)c1c2c(c(O)c3c(=O)c4ccc(O)c(O)c4oc13)C=CC(C)(C)O2` [MACLURAXANTHONE], the 50% inhibitory concentration (IC50) with HT-29 is more than 10 µM; with HepG2 it was more than 10 µM; in the assay on MCF7, more than 10 µM; in the assay with KB, 7.4 µM; in the assay on HeLa S3, 6.7 µM.

As for `C=C1CCCC(C)(C)C1Cc1c(OC)c(O)cc2oc3cc(O)cc(O)c3c(=O)c12` (stereo not given), the IC50 in the assay with HT-29, in the assay on HepG2, with MCF7, in the assay with KB and in the assay on HeLa S3 was more than 10 µM in each case.

Regarding `COc1c(O)cc2oc3c(C/C=C(\C)CCC=C(C)C)c(O)c(CC=C(C)C)c(O)c3c(=O)c2c1CC=C(C)C`, the IC50 in the assay on HT-29, in the assay with HepG2, in the assay with MCF7, in the assay with KB and in the assay with HeLa S3 was more than 10 µM each time.

For the compound `COc1c(O)cc2oc3cc(O)cc(O)c3c(=O)c2c1CCC1(C)CCCC(C)(C)O1` (stereo not given), the concentration for half-maximal inhibition (IC50) in the assay on HT-29, in the assay on HepG2, in the assay with MCF7, with KB and in the assay with HeLa S3 was more than 10 µM each time.

Turning to `O=c1c2cc(O)ccc2oc2cccc(O)c12`, the IC50 with HT-29, in the assay with HepG2, with MCF7, with KB and in the assay on HeLa S3 was more than 10 µM throughout.

Take `COc1c(O)c(OC)c2oc3cc4c(c(O)c3c(=O)c2c1OC)C=CC(C)(C)O4`: the IC50 with HT-29, with HepG2, in the assay on MCF7, in the assay with KB and in the assay on HeLa S3 was more than 10 µM in each case.

In the case of `COc1c(O)cc2oc3c(CC=C(C)C)c(O)cc(O)c3c(=O)c2c1C/C=C(\C)CCC=C(C)C`, the half-maximal inhibitory concentration (IC50) with HT-29 is more than 10 µM; in the assay on HepG2, more than 10 µM; in the assay on MCF7 it was 7 µM; in the assay on KB, 7.1 µM; in the assay on HeLa S3, 9 µM.

In the case of `COc1c(O)cc2oc3cc4c(c(O)c3c(=O)c2c1CCC(C)(C)O)CCC(C)(C)O4`, the half-inhibitory concentration (IC50) with HT-29, with HepG2, in the assay on MCF7, in the assay on KB and in the assay on HeLa S3 was more than 10 µM in each case.

`COc1c(O)ccc2c(=O)c3c(O)c4c(cc3oc12)OC(C)(C)C=C4`: the half-inhibitory concentration (IC50) in the assay on HT-29, in the assay on HepG2, in the assay on MCF7, with KB and in the assay with HeLa S3 was more than 10 µM throughout.

As for `COc1c(O)cc2oc3cc4c(c(O)c3c(=O)c2c1CC=C(C)C)CCC(C)(C)O4`, the half-inhibitory concentration (IC50) in the assay with HT-29, with HepG2, in the assay on MCF7, in the assay on KB and with HeLa S3 was more than 10 µM throughout.

With `COc1cccc2c1C(=O)c1c(O)c3c(c(O)c1C2=O)C[C@@](O)(C(=O)CO)C[C@@H]3O[C@H]1C[C@H](N)[C@H](O)[C@H](C)O1` [DOXORUBICIN], the IC50 in the assay on HT-29 was found to be 0.34 µM; in the assay with HepG2, 1.43 µM; in the assay on MCF7 it was 0.49 µM; with KB, 0.01 µM; with HeLa S3 it was 0.12 µM.

In the case of `COc1c(O)cc2oc3c(CC=C(C)C)c(O)cc(O)c3c(=O)c2c1CC=C(C)C`, the concentration for half-maximal inhibition (IC50) with HT-29, with HepG2, with MCF7, with KB and with HeLa S3 was more than 10 µM each time.

Consider `COc1c(O)cc2oc3cc(O)cc(O)c3c(=O)c2c1C/C=C(\C)CCCC(C)(C)O` [BUTYRAXANTHONE D], for which the concentration for half-maximal inhibition (IC50) with HT-29, with HepG2, in the assay on MCF7, in the assay with KB and with HeLa S3 was more than 10 µM in each case.

For the compound `COc1c(O)cc2oc3c(C/C=C(\C)CCC=C(C)C)c(O)cc(O)c3c(=O)c2c1CCC(C)(C)O`, the half-inhibitory concentration (IC50) with HT-29, in the assay on HepG2, with MCF7, with KB and in the assay on HeLa S3 was more than 10 µM in each case.

As to `O=c1c2ccc(O)c(O)c2oc2cc(O)cc(O)c12`, the IC50 with HT-29, in the assay on HepG2, with MCF7, with KB and with HeLa S3 was more than 10 µM in each case.

On to `COc1c(O)cc2oc3cc(O)c(CC=C(C)C)c(O)c3c(=O)c2c1CC=C(C)C` [MANGOSTIN], for which the half-inhibitory concentration (IC50) in the assay with HT-29, in the assay with HepG2, in the assay with MCF7, with KB and in the assay with HeLa S3 was more than 10 µM in each case.

As for `CC1(C)CCc2c(cc3oc4ccc(O)cc4c(=O)c3c2O)O1`, the IC50 with HT-29, in the assay on HepG2, in the assay with MCF7, with KB and with HeLa S3 was more than 10 µM in each case.

On to `COc1c(O)cc2oc3c(C/C=C(\C)CCC=C(C)C)c(O)cc(O)c3c(=O)c2c1CC=C(C)C`, for which the half-inhibitory concentration (IC50) in the assay on HT-29 was more than 10 µM; with HepG2 it was more than 10 µM; in the assay on MCF7, 4.3 µM; in the assay with KB, 4.9 µM; with HeLa S3, 5.8 µM.

As to `COc1c(OC)c(OC)c2c(=O)c3c(O)c4c(cc3oc2c1OC)OC(C)(C)C=C4`, the IC50 in the assay with HT-29, in the assay with HepG2, in the assay with MCF7, with KB and with HeLa S3 was more than 10 µM each time.

Turning to `COc1c(O)cc2oc3cc(O)cc(O)c3c(=O)c2c1CCC(C)(O)CCC=C(C)C` (stereo not given), the half-inhibitory concentration (IC50) with HT-29, in the assay on HepG2, with MCF7, in the assay with KB and in the assay on HeLa S3 was more than 10 µM each time.

As for `COc1c(O)cc2oc3cc(O)c(CC=C(C)C)c(O)c3c(=O)c2c1CCC(C)(C)O` [GARCINONE D], the IC50 in the assay on HT-29, in the assay on HepG2, in the assay with MCF7, in the assay on KB and with HeLa S3 was more than 10 µM throughout.
